ChEMBL document CHEMBL1275350, “First in class, potent, and orally bioavailable NADPH oxidase isoform 4 (Nox4) inhibitors for the treatment of idiopathic pulmonary fibrosis” (J Med Chem, 2010)

Tests used:
[1] = target: Polyunsaturated fatty acid lipoxygenase ALOX15 (Homo sapiens) (UniProt P16050); assay: Inhibition of 15-lipoxygenase at 10 uM
NADPH oxidase 4 = target: T1, NADPH oxidase 4 (Homo sapiens, UniProt Q9NPH5); assay: Inhibition of human NOX4 overexpressed in T-REx-293 cell membrane assessed as ROS production by cell free assay in presence of NADPH; conditions: in the assay text read “T-REx-293 cell membrane” for “human PMN cell membrane”
T1 sequence (Q9NPH5 whole entry): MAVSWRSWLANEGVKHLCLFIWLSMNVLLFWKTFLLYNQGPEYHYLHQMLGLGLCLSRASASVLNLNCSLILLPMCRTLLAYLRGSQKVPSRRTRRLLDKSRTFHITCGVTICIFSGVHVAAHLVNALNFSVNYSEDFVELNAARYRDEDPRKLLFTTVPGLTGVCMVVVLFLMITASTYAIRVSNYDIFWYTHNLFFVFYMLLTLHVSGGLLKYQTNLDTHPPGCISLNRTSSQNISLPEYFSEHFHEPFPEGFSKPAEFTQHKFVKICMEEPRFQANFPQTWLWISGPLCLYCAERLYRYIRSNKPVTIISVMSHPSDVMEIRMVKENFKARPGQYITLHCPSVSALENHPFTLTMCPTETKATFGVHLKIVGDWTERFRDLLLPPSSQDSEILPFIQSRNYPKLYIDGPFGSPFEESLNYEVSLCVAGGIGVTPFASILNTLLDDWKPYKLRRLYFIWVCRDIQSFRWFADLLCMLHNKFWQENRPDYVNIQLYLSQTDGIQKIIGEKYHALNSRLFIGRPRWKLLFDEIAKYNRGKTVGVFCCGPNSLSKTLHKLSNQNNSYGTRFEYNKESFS
Method in brief: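 hNOX4 T-REx-293 cells induced with tetracycline (1 μg/mL, 24 h), sonicated in sucrose/NaCl/EGTA PBS buffer pH 7.4, membranes taken from a sucrose gradient. NADPH-triggered ROS measured by Amplex Red/HRP in PBS, with compound at 1 nM–100 μM, 20 min at 37 °C. Ki by Cheng-Prusoff from ≥3 triplicate experiments.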

NADPH oxidase 2 = NADPH oxidase 2 (Homo sapiens, UniProt P04839); assay: Inhibition of human NOX2 overexpressed in […] cell membrane assessed as ROS production by cell free assay in presence of NADPH
Method in brief: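 Nox2 source: membranes from human polymorphonuclear cells, sonicated and collected at the 17/40% sucrose interface. ROS read by Amplex Red/HRP in PBS after NADPH addition, with compound at 1 nM–100 μM for 20 min at 37 °C. Background taken without membranes or agonist. Ki via Cheng-Prusoff, mean of ≥3 experiments in triplicate.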

[2] = target: Xanthine dehydrogenase/oxidase (Homo sapiens, UniProt P47989); assay: Inhibition of xanthine oxidase by in vitro enzymatic assay in presence of xanthine
Method in brief: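 Cell-free Amplex Red read-out: xanthine oxidase incubated in PBS with Amplex Red, HRP and cofactors; ROS production started by adding xanthine. Compound at rising concentrations from 1 nM to 100 μM, 20 min at 37 °C, then read on a plate reader. Background taken without enzyme or without agonist. Ki by Cheng-Prusoff, mean of at least three experiments run in triplicate.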

Plasma = assay: Unbound fraction in Sprague-Dawley rat 50% plasma protein; type: ADME, cell-free
[3] = Intrinsic clearance in human liver microsomes assessed as per mg of protein at 0.5 uM; type: ADME, Microsome
Method in brief: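 Phase I stability assay in pooled liver microsomes (human: male and female; rat: male Sprague-Dawley). Microsomes at 0.5 mg/mL final in 0.1 M phosphate pH 7.4. Compound 0.5 μM final, 0.25% DMSO. Preincubated at 37 °C, reaction started with 1 mM NADPH. Sampled at 0, 5, 15, 30 and 45 min, with a 45 min minus-NADPH control. Methanol quench with internal standard, LC/MS-MS, intrinsic clearance calculated.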

Cytochrome P450 2C9 = Cytochrome P450 2C9 (Homo sapiens, UniProt P11712); assay: Inhibition of human CYP2C9; type: ADME
Method in brief: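 Recombinant human CYP isoforms with isoform-specific probe substrates and NADPH. Compound at 0.1–25 μM, final DMSO 0.3%. Metabolites measured by mass spectrometry, except CYP1A2, which used a fluorescent metabolite. IC50 derived from the decrease in metabolite formation compared with vehicle control.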

[4] = AUC (infinity) in Sprague-Dawley rat at 10 mg/kg, po; type: ADME, organism-based; design: time infinity, dose 10 mg/kg, route oral; conditions: plasma
Method in brief: (§1)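 Parallel design with six male rats: three given 5 mg/kg iv in EDPW (10% EtOH, 10% DMA, 30% PG, 50% water), three given 10 mg/kg orally in aqueous 0.5% CMC with 0.25% Tween 20. Carotid cannula blood sampled up to 24 h. Plasma levels by LC/MS/MS (LLOQ 1.00 ng/mL). Noncompartmental analysis.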

[5] = Oral bioavailability in Sprague-Dawley rat at 10 mg/kg; type: ADME, organism-based; conditions: in vivo
Method in brief: (§2)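 Parallel design in male rats, three per group. Group 1: 5 mg/kg iv in EDPW (10% EtOH, 10% DMA, 30% PG, 50% water). Group 2: 10 mg/kg oral in aqueous 0.5% CMC with 0.25% Tween 20. Carotid cannula blood drawn up to 24 h. Plasma measured by LC/MS/MS (LLOQ 1.00 ng/mL), noncompartmental analysis.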

[6] = Tmax in Sprague-Dawley rat at 10 mg/kg, po; type: ADME, organism-based; design: dose 10 mg/kg, route oral; conditions: in vivo; method in brief: as §2
[7] = Cmax in Sprague-Dawley rat at 5 mg/kg, iv; type: ADME, organism-based; design: dose 5 mg/kg, route intravenous; conditions: in vivo; method in brief: as §1
[8] = Half life in Sprague-Dawley rat at 5 mg/kg, iv; type: ADME, organism-based; design: dose 5 mg/kg, route intravenous; conditions: in vivo; method in brief: as §1
[9] = Clearance in Sprague-Dawley rat at 5 mg/kg, iv; type: ADME, organism-based; design: dose 5 mg/kg, route intravenous; conditions: in vivo; method in brief: as §1
[10] = Volume of distribution at steady state in Sprague-Dawley rat at 5 mg/kg, iv; type: ADME, organism-based; design: dose 5 mg/kg, route intravenous; conditions: in vivo, read-out: Vdss; method in brief: as §2
Mus musculus = assay: Toxicity in mouse up to 1000 mg/kg, po over 2 weeks; type: organism-based; design: dose 1000 mg/kg, route oral; conditions: in vivo, 336 h
Method in brief: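 Dose range finding in mice, given orally for 2 weeks at up to 1000 mg/kg.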

Rattus norvegicus = organism: Rattus norvegicus; assay: Inhibition of rat AMPK at 10 uM
[11] = Inhibition of calcium channel at 10 uM
[12] = Inhibition of sodium channel at 10 uM
[13] = Inhibition of potassium channel at 10 uM
MAO-B = MAO-B (Homo sapiens, UniProt P27338); assay: Inhibition of MAO-B at 10 uM
[14] = target: Protein kinase C alpha type (Homo sapiens) (UniProt P17252); assay: Inhibition of human PKCalpha at 10 uM
[15] = target: Protein kinase C beta type (Homo sapiens) (UniProt P05771); assay: Inhibition of human PKCbeta at 10 uM
[16] = target: Phosphatidylinositol 4,5-bisphosphate 3-kinase catalytic subunit alpha isoform (Homo sapiens) (UniProt P42336); assay: Inhibition of PI3Kalpha at 10; conditions: concentration not given here
[17] = target: Phosphatidylinositol 4,5-bisphosphate 3-kinase catalytic subunit beta isoform (Homo sapiens) (UniProt P42338); assay: Inhibition of PI3Kbeta at 10; conditions: concentration not given here
[18] = target: Nitric oxide synthase, inducible (Homo sapiens) (UniProt P35228); assay: Inhibition of iNOS at 10 uM
Sequence of Nitric oxide synthase, inducible (Homo sapiens) (P35228 whole entry): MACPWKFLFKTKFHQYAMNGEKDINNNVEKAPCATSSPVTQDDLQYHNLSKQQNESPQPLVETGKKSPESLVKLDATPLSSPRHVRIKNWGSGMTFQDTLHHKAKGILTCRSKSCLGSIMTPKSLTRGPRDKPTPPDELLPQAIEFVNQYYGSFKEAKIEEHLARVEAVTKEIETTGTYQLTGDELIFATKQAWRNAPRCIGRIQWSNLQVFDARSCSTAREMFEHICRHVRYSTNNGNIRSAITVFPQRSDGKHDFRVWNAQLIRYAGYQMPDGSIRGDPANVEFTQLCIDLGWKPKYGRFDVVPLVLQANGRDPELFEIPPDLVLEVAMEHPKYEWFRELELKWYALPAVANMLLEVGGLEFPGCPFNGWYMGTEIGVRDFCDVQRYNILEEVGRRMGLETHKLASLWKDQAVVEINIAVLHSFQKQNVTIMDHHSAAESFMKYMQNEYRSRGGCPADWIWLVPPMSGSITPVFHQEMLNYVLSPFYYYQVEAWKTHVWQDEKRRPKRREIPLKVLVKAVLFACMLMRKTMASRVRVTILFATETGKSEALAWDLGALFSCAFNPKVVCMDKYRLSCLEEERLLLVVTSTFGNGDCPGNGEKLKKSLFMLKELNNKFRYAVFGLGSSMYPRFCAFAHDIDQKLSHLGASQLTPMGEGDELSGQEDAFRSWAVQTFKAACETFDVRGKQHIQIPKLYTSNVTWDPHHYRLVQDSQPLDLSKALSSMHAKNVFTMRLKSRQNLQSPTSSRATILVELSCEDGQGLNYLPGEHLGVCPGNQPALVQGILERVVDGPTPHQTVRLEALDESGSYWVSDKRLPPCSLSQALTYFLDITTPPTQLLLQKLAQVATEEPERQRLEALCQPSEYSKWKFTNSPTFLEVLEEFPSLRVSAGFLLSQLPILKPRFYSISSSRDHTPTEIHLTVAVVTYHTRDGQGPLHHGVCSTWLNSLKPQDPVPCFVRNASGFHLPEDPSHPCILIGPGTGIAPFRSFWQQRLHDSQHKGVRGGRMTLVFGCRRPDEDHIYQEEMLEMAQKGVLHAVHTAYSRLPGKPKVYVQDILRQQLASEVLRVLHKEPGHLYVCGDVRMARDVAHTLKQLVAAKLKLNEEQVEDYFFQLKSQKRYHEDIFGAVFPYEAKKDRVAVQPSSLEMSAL

Sequence of Cytochrome P450 2C9 (P11712 whole entry, canonical isoform): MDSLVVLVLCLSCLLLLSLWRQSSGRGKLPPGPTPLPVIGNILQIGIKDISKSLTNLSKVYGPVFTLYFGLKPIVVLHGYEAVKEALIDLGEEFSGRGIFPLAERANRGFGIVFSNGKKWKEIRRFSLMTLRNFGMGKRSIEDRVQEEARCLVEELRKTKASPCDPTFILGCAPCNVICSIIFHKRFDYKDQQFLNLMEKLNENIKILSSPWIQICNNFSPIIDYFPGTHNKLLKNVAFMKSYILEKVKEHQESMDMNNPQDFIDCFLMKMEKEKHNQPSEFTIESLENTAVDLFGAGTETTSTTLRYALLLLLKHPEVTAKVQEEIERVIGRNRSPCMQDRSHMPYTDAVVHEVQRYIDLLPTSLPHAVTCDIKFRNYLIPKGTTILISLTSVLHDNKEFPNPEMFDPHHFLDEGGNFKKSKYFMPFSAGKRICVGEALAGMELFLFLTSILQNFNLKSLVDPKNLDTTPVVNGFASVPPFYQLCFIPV
Sequence of Phosphatidylinositol 4,5-bisphosphate 3-kinase catalytic subunit alpha isoform (Homo sapiens) (P42336 whole entry, canonical isoform): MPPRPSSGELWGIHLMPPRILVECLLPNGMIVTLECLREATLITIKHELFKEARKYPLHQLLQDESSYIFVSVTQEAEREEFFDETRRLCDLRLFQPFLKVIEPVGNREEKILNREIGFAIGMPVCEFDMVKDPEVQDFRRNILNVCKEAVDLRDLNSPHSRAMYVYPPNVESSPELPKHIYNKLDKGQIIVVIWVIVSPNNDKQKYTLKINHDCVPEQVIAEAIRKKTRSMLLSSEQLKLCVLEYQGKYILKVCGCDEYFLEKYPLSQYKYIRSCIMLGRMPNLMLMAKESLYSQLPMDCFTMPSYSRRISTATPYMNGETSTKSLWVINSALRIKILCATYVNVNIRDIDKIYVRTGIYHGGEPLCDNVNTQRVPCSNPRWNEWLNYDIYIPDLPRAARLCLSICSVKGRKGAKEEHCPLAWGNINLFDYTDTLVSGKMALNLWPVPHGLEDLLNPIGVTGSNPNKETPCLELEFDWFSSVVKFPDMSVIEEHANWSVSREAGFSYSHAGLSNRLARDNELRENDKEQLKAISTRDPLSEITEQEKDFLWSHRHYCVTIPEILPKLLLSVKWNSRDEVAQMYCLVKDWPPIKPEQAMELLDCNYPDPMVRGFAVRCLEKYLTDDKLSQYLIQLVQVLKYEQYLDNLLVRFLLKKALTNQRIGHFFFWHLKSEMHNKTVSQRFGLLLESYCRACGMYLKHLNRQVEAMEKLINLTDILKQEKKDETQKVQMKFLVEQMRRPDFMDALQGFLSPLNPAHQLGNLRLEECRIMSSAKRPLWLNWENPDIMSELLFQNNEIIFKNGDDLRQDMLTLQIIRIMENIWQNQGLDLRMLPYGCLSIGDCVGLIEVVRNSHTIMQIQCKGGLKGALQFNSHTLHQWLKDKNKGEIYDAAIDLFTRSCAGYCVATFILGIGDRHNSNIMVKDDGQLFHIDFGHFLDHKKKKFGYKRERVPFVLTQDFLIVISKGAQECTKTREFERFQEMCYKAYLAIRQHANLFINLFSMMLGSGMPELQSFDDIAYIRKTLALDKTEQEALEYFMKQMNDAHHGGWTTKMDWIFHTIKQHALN
Sequence of Polyunsaturated fatty acid lipoxygenase ALOX15 (Homo sapiens) (P16050 whole entry): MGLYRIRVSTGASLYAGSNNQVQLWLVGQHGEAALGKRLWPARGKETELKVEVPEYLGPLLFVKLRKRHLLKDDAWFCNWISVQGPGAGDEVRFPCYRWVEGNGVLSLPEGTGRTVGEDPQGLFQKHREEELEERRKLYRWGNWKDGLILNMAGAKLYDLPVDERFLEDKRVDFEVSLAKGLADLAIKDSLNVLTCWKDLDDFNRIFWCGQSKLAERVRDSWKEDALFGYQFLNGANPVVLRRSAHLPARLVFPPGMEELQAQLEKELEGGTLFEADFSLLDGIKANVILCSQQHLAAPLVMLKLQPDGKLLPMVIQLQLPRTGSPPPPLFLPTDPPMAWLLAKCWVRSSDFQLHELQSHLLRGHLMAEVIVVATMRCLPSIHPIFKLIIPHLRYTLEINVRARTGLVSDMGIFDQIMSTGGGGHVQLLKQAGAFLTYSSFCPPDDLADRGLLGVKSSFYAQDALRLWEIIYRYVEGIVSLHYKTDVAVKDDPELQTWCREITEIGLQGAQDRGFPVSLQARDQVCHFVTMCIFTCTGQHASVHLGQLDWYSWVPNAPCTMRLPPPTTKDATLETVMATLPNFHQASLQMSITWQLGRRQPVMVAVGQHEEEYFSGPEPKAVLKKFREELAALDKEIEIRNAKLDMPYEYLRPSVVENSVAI
Sequence of NADPH oxidase 2 (P04839 whole entry): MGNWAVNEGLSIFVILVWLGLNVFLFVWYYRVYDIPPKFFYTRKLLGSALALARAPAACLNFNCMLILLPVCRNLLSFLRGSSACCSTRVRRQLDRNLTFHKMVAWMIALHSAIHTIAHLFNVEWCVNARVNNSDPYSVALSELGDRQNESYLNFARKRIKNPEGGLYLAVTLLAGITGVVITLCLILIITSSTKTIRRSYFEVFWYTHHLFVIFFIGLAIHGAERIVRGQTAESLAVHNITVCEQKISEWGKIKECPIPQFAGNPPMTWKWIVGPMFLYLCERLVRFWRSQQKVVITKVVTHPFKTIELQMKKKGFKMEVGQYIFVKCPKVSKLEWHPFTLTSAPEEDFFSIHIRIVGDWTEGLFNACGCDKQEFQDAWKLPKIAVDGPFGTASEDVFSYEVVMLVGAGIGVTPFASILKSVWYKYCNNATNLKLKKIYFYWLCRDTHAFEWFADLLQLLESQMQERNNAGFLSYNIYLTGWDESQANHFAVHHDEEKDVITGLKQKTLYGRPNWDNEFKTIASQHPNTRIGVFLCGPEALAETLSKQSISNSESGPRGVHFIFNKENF

Cc1c2c(=O)n(-c3ccccc3Cl)[nH]c2cc(=O)n1Cc1ccccn1
inhibition [1]: 0% | Ki (NADPH oxidase 4): 0.165 µM | Ki (NADPH oxidase 2): 1.53 µM | Ki [2]: > 30 µM | Fu (Plasma): 20.5% | microsomal CLint at 0.5 µM [3]: 24.8 µL/min/mg | IC50 (Cytochrome P450 2C9): > 25 µM | AUC(0-inf) [4]: 10900 ng·h/mL | bioavailability [5]: 54% | Tmax [6]: 1.5 h | Cmax [7]: 12100 ng/mL | half-life [8]: 3.63 h | clearance [9]: 7.83 mL/min/kg | Vd [10]: 1.08 L/kg | Activity (Mus musculus): Non-toxic | inhibition (Rattus norvegicus): 0% | inhibition [11]: 0% | inhibition [12]: 4% | inhibition [13]: 0% | inhibition at 10 µM (MAO-B): 0% | inhibition [14]: 0% | inhibition [15]: 0% | inhibition [16]: 0% | inhibition [17]: 0% | inhibition [18]: 0%
